From ChEMBL document CHEMBL2016480, “Structure-based ligand design of novel bacterial RNA polymerase inhibitors” (ACS Med Chem Lett, 2011)
Values after ≈ are worked out from the molar mass of the structure shown.

Legend:
[1] = Inhibition of Escherichia coli DNA dependent RNA polymerase assessed as inhibition of [14C]UTP incorporation after 15 mins by liquid scintillation counting
Escherichia coli [2] = assay: Antibacterial activity against Escherichia coli 1411 expressing lacI3, lacZ118, proB, trp, nalA, rpsL; type: functional
Summary of the method: (§1)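 MICs by standard susceptibility testing per British Society for Antimicrobial Chemotherapy guidelines, run in triplicate. For the PMBN lines, tests were repeated with polymyxin B nonapeptide added as an outer-membrane permeabilizer.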

Escherichia coli [3] = assay: Antibacterial activity against kanamycin-resistant,acrAB::Tn903 deficient Escherichia coli SM1411 expressing lacI3, lacZ118, proB, trp, nalA, rpsL; type: functional
Escherichia coli [4] = assay: Antibacterial activity against kanamycin-resistant,acrAB::Tn903 deficient Escherichia coli SM1411 expressing lacI3, lacZ118, proB, trp, nalA, rpsL in the presence of polymyxin B nonapeptide; type: functional
Staphylococcus aureus [5] = assay: Antibacterial activity against Staphylococcus aureus SH1000 expressing rsbU gene in the presence of polymyxin B nonapeptide; type: functional; summary of the method: as §1
Bacillus subtilis [6] = assay: Antibacterial activity against Bacillus subtilis 1S34 in the presence of polymyxin B nonapeptide; type: functional; summary of the method: as §1
Escherichia coli [7] = assay: Antibacterial activity against Escherichia coli 1411 expressing lacI3, lacZ118, proB, trp, nalA, rpsL in the presence of polymyxin B nonapeptide; type: functional; summary of the method: as §1
Staphylococcus aureus [8] = assay: Antibacterial activity against Staphylococcus aureus SH1000 expressing rsbU gene; type: functional; summary of the method: as §1
Bacillus subtilis [9] = assay: Antibacterial activity against Bacillus subtilis 1S34; type: functional; summary of the method: as §1
[10] = Inhibition of Escherichia coli DNA dependent RNA polymerase after 2 hrs by SYBR Green-based spectrophotometric analysis
Summary of the method: (§2)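 In vitro transcription assay with E. coli RNA polymerase on a Kool NC-45 RNAP template. Activity was reported as IC50 or as percentage inhibition at 100 μM compound.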

Staphylococcus aureus [11] = assay: Antibacterial activity against Staphylococcus aureus; type: functional
Escherichia coli [12] = assay: Inhibition of Escherichia coli DNA dependent RNA polymerase at 100 uM after 2 hrs by SYBR Green-based spectrophotometric analysis; summary of the method: as §2
[13] = Inhibition of chymotrypsin at 100 uM
Summary of the method: (§3)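 Counter-screens for promiscuous inhibition using malate dehydrogenase and chymotrypsin enzyme assays. Activity was reported as percentage inhibition at 100 μM compound.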

[14] = Inhibition of malate dehydrogenase at 100 uM; summary of the method: as §3
Saccharomyces cerevisiae = assay: Inhibition of yeast RNA polymerase 2 at 100 uM
Summary of the method: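 Selectivity assay against yeast RNA polymerase II. Activity was reported as percentage inhibition at 100 μM compound.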

[15] = Inhibition of DNA dependent RNA polymerase

Row | SMILES | IC50 [1] [µM] | MIC (Escherichia coli [2]) [µg/mL] | MIC (Escherichia coli [3]) [µg/mL] | MIC (Escherichia coli [4]) [µg/mL] | MIC (Staphylococcus aureus [5]) [µg/mL] | MIC (Bacillus subtilis [6]) [µg/mL] | MIC (Escherichia coli [7]) [µg/mL] | MIC (Staphylococcus aureus [8]) [µg/mL] | MIC (Bacillus subtilis [9]) [µg/mL] | IC50 [10] [µM] | MIC (Staphylococcus aureus [11]) [µg/mL] | inhibition (Escherichia coli [12]) [%] | inhibition [13] [%] | inhibition [14] [%] | inhibition (Saccharomyces cerevisiae) [%] | IC50 [15] [µM]
1 | CCCC/C(C)=C/C=C(\C)C(=O)c1c(O)cc([C@H](C)CC/C=C/NC(=O)OC)oc1=O [MYXOPYRONIN B] | 0.92 | > 256 | > 256 | > 256 | > 256 | > 256 | > 256 | > 256 | > 256 | 46.5 | 1 (≈ 2.32 µM) |  |  |  |  | 
2 | N#Cc1ccc(C(=O)Nc2ccc(-c3ccccc3)nc2)cc1 |  | > 256 | > 256 | > 256 | > 256 | > 256 | > 256 | > 256 | > 256 |  |  | 10.9 |  |  |  | 
3 | NS(=O)(=O)c1ccc(C(=O)Nc2ccc(N3CCOCC3)nc2)cc1 |  | > 256 | > 256 | > 256 | > 256 | > 256 | > 256 | > 256 | > 256 |  |  | 0 |  |  |  | 
4 | COC(=O)c1ccc(C(=O)Nc2ccc(-n3ccnc3)nc2)cc1 |  | > 256 | > 256 | > 256 | > 256 | > 256 | > 256 | > 256 | > 256 |  |  | 0 |  |  |  | 
5 | N#Cc1ccc(C(=O)Nc2ccc(-n3cncn3)nc2)cc1 |  | > 256 | > 256 | > 256 | > 256 | > 256 | > 256 | > 256 | > 256 | 9.9 |  |  | 0 | 0 | 12 | 
6 | NS(=O)(=O)c1ccc(C(=O)Nc2cccnc2)cc1 |  | > 256 | > 256 | > 256 | > 256 | > 256 | > 256 | > 256 | > 256 |  |  | 0 |  |  |  | 
7 | NS(=O)(=O)c1ccc(C(=O)Nc2ccc(N3CCCC3)nc2)cc1 |  | > 256 | > 256 | > 256 | > 256 | > 256 | > 256 | > 256 | > 256 |  |  | 17.9 |  |  |  | 
8 | NS(=O)(=O)c1ccc(C(=O)Nc2ccc(-n3cncn3)nc2)cc1 |  | > 256 | > 256 | > 256 | > 256 | > 256 | > 256 | > 256 | > 256 | 13.7 |  |  | 0.6 | 1.4 | 9.3 | 
9 | NS(=O)(=O)c1ccc(NC(=O)c2ccc(-n3cncn3)nc2)cc1 |  | > 256 | > 256 | > 256 | > 256 | > 256 | > 256 | > 256 | > 256 |  |  | 0 |  |  |  | 
10 | NS(=O)(=O)c1ccc(C(=O)Nc2ccc(-c3ccccc3)nc2)cc1 |  | > 256 | > 256 | > 256 | > 256 | > 256 | > 256 | > 256 | > 256 |  |  | 32.9 |  |  |  | 
11 | CCCC/C(C)=C/C=C(\C)C(=O)c1c(O)cc(CCC/C=C/NC(=O)OC)oc1=O [DESMETHYL MYXOPYRONIN B] |  | > 256 | > 256 | > 256 | > 256 | > 256 | > 256 | > 256 | > 256 |  | 4 (≈ 9.58 µM) |  |  |  |  | 0.34
12 | NS(=O)(=O)c1ccc(C(=O)Nc2ccc(OCc3ccccn3)nc2)cc1 |  | > 256 | > 256 | > 256 | > 256 | > 256 | > 256 | > 256 | > 256 | 151 |  |  |  |  |  | 
13 | NS(=O)(=O)c1ccc(C(=O)Nc2ccc(-c3ccco3)nc2)cc1 |  | > 256 | > 256 | > 256 | > 256 | > 256 | > 256 | > 256 | > 256 |  |  | 12.9 |  |  |  | 
14 | O=C(O)c1ccc(C(=O)Nc2ccc(-n3ccnc3)nc2)cc1 |  | > 256 | > 256 | > 256 | > 256 | > 256 | > 256 | > 256 | > 256 |  |  | 0 |  |  |  | 
15 | NS(=O)(=O)c1ccc(C(=O)Nc2ccc(-n3ccnc3)nc2)cc1 |  | > 256 | > 256 | > 256 | > 256 | > 256 | > 256 | > 256 | > 256 | 18.9 |  |  | 0 | 0.5 | 14.7 | 
16 | NC(=O)c1ccc(C(=O)Nc2ccc(-n3ccnc3)nc2)cc1 |  | > 256 | > 256 | > 256 | > 256 | > 256 | > 256 | > 256 | > 256 | 11.9 |  |  | 0.1 | 0 | 10.5 | 
17 | NS(=O)(=O)c1ccc(C(=O)Nc2cnc3ccccc3c2)cc1 |  | > 256 | > 256 | > 256 | > 256 | > 256 | > 256 | > 256 | > 256 |  |  | 0 |  |  |  | 
18 | NC(=O)c1ccc(C(=O)Nc2ccc(-n3cncn3)nc2)cc1 |  | > 256 | > 256 | > 256 | > 256 | > 256 | > 256 | > 256 | > 256 | 9.9 |  |  | 1.5 | 0 | 5.2 | 
19 | O=C(Nc1ccc(-n2cncn2)nc1)c1ccccc1 |  | > 256 | > 256 | > 256 | > 256 | > 256 | > 256 | > 256 | > 256 |  |  | 0 |  |  |  | 
20 | O=C(Nc1ccc(-n2cncn2)nc1)c1ccc(C(F)(F)F)cc1 |  | > 256 | > 256 | > 256 | > 256 | > 256 | > 256 | > 256 | > 256 |  |  | 5.9 |  |  |  | 
21 | N#Cc1ccc(C(=O)Nc2ccc(-n3ccnc3)nc2)cc1 |  | > 256 | > 256 | > 256 | > 256 | > 256 | > 256 | > 256 | > 256 | 7.2 |  |  | 1.8 | 0.6 | 17.6 | 
22 | N#Cc1ccc(C(=O)Nc2cnc3ccccc3c2)cc1 |  | > 256 | > 256 | > 256 | > 256 | > 256 | > 256 | > 256 | > 256 |  |  | 0 |  |  |  | 
23 | CS(=O)(=O)c1ccc(C(=O)Nc2ccc(-n3cncn3)nc2)cc1 |  | > 256 | > 256 | > 256 | > 256 | > 256 | > 256 | > 256 | > 256 |  |  | 0 |  |  |  | 
